The record followed here is ChEMBL document CHEMBL4665666, “Discovery and characterization of trypanocidal cysteine protease inhibitors from the 'malaria box'” (Eur J Med Chem, 2019).

Series [1] relates to Trypanosoma brucei brucei. Nature of the series: Trypanocidal activity against Trypanosoma brucei brucei Squib 427 assessed as reduction in parasite viability. The class given is functional, organism-based.
The subject of series [2] is Trypanosoma cruzi. As to the kind of experiment: Trypanocidal activity against Trypanosoma cruzi Y strain trypomastigotes infected in C57BL/6 mouse peritoneal macrophage assessed as reduction in number of trypomastigotes release and measured after day 3 to day 11 post-infection by Neubauer chamber method. The class given is functional, organism-based. As to conditions: time 11.0 day. A digest of the protocol:
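Thioglycolate-elicited peritoneal macrophages from female C57BL/6 mice, 2 × 10^5/well, infected 2 h at 37°C with Y strain trypomastigotes at 5:1 (parasite:cell) and washed. They were then held with compound (3.125–50 µM) or IFN-γ 100 ng/mL. Trypomastigotes released into the supernatant were counted in a Neubauer chamber at several days after infection. Three independent experiments, each in triplicate.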

In series [3] the target is Cruzipain (Trypanosoma cruzi) (UniProt P25779). Nature of the series: Inhibition of recombinant Trypanosoma cruzi cruzain at 100 uM preincubated for 10 mins in presence of 0.01% Triton X-100 relative to control. A digest of the protocol:
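To test detergent sensitivity, cruzain was pre-incubated 10 min at room temperature with compound with no Triton X-100, 0.01% or 0.1% Triton X-100. Cleavage of Z-FR-AMC was then followed at pH 5.5 in acetate buffer. Percent inhibition was compared across detergent levels.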

Series [4] shares this target. As to the kind of experiment: Inhibition of recombinant Trypanosoma cruzi cruzain at 10 uM using Z-FR-AMC as substrate preincubated for 10 mins followed by substrate addition and measured at 12 sec interval for 5 mins by fluorimetric analysis relative to control. Particulars: time 15.0 min. A digest of the protocol:
(§1)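 Recombinant rhodesain or cruzain (1 nM) in 0.1 M sodium acetate pH 5.5, 0.01% Triton X-100, 1 mM β-mercaptoethanol. Compound at a single concentration, either without or after 10 min enzyme pre-incubation. Z-FR-AMC 2.5 µM, read at 340/440 nm every 12 s for 5 min. Inhibition is relative to DMSO, with E-64 as positive control. Done in duplicate (primary screen) or triplicate.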

For series [5], the target named is Rhodesain (Trypanosoma brucei rhodesiense) (UniProt Q95PM0). As to the kind of experiment: Inhibition of recombinant Trypanosoma brucei rhodesain expressed in Pichia pastoris at 300 uM using Z-FR-AMC as substrate and measured at 12 sec interval for 5 mins without preincubation by fluorimetric analysis relative to control. A digest of the protocol:
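Run with no pre-incubation or with 10 min enzyme-compound pre-incubation. Fluorescence read at 340/440 nm. Concentration was set by solubility under assay conditions. Inhibition is against DMSO, with E-64 as positive control; triplicate.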

The test system of series [6] is Peritoneal macrophage. As to the kind of experiment: Effect on nitric oxide production in Trypanosoma cruzi Y strain trypomastigotes infected in C57BL/6 mouse peritoneal macrophage measured after 11 days by Griess reagent based assay. The class given is functional, tissue-based. As to conditions: time 11.0 day. A digest of the protocol:
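Peritoneal macrophages from C57BL/6 mice, infected with T. cruzi Y trypomastigotes at 5:1 for 2 h and/or stimulated with compound or IFN-γ. Supernatant taken 11 days later and mixed with Griess reagent for 10 min. Absorbance read at 540 nm to give nitrite. Three independent experiments in triplicate.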

Series [7] deals with Trypanosoma cruzi. As to the kind of experiment: Trypanocidal activity against Trypanosoma cruzi Y strain trypomastigotes pretreated with compound at 3.125 uM infected in macrophage assessed as reduction in number of trypomastigotes release measured after 7 days by Neubauer chamber method. The class given is functional, Peritoneal macrophage. Also noted: scale not given: the % may be the effect or the level left. As to conditions: time 7 day. A digest of the protocol: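 Y strain trypomastigotes (1×10^6/mL) were incubated 1 h at 37°C in RPMIc with compound at 3.125 µM or medium alone. They were then pelleted, recounted and used to infect C57BL/6 peritoneal macrophages at 5:1 (parasite:cell) for 2 h. Trypomastigotes released into the supernatant were counted in a Neubauer chamber at 5, 7, 9 and 11 days. Three independent experiments, each in triplicate.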

The target in series [8] is cathepsin S (Homo sapiens, UniProt P25774). As to the kind of experiment: Inhibition of recombinant human cathepsin S expressed in Escherichia coli at 100 uM using Z-VVR-AMC as substrate and measured after 15 mins without preincubation by microplate reader based assay relative to control. Particulars: probe Z-VVR-AMC. A digest of the protocol:
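Run with or without 5 min compound–enzyme pre-incubation. AMC fluorescence at 380/460 nm over 15 min. Inhibition relative to DMSO (2% final); E64 1 µM as positive control. Two independent experiments, each in triplicate.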

Series [9] deals with Peritoneal macrophage. As to the kind of experiment: Cytotoxicity against C57BL/6 mouse peritoneal macrophages assessed as reduction in cell viability at 3.125 uM measured after 24 hrs by LDH release assay. The class given is cell-based. A digest of the protocol: (§2)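 Thioglycolate-elicited peritoneal macrophages from female C57BL/6 mice, 2 × 10^5/well, infected or not with T. cruzi Y trypomastigotes (5:1, 2 h). Either the cells got 3.125–50 µM compound or IFN-γ 100 ng/mL, or the parasites were pre-treated 1 h at 3.125 µM. LDH in supernatant measured at 24 h. Three experiments in triplicate.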

Series [10] concerns Peritoneal macrophage. Nature of the series: Cytotoxicity against C57BL/6 mouse peritoneal macrophage cells infected with 3.125 uM compound pretreated trypomastigotes and measured after 24 hrs by LDH release assay. The class given is cell-based. A digest of the protocol: as §2
Series [11] has as its target Cruzipain (Trypanosoma cruzi) (UniProt P25779). As to the kind of experiment: Inhibition of recombinant Trypanosoma cruzi cruzain at 5 uM using Z-FR-AMC as substrate and measured at 12 sec interval for 5 mins without preincubation by fluorimetric analysis relative to control. A digest of the protocol: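 Recombinant rhodesain or cruzain (1 nM) in 0.1 M sodium acetate pH 5.5, 0.01% Triton X-100, 1 mM β-mercaptoethanol. Compound at a single concentration, either without or after 10 min enzyme pre-incubation. Inhibition is relative to DMSO, with E-64 as positive control. Done in duplicate (primary screen) or triplicate.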

Series [12] addresses Rhodesain (Trypanosoma brucei rhodesiense) (UniProt Q95PM0). Nature of the series: Inhibition of recombinant Trypanosoma brucei rhodesain expressed in Pichia pastoris at 10 uM using Z-FR-AMC as substrate preincubated for 10 mins followed by substrate addition and measured at 12 sec interval for 5 mins by fluorimetric analysis relative to control. Particulars: time 15.0 min. A digest of the protocol: as §1

Series [13] concerns the target T1, Rhodesain (Trypanosoma brucei rhodesiense, UniProt Q95PM0). As to the kind of experiment: Mixed inhibition of recombinant Trypanosoma brucei rhodesain expressed in Pichia pastoris by Lineweaver-Burk plot analysis. A digest of the protocol: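 Rhodesain rates were measured at six or more Z-FR-AMC levels (0.3–20.0 µM) and five inhibitor levels, in pH 5.5 acetate buffer with 0.01% Triton X-100 and 1 mM β-mercaptoethanol. Read at 340/440 nm. Mechanism and Ki come from Michaelis–Menten nonlinear fits and Lineweaver–Burk linear regression.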

For series [14], the target named is Cruzipain (Trypanosoma cruzi, UniProt P25779). As to the kind of experiment: Inhibition of recombinant Trypanosoma cruzi cruzain using Z-FR-AMC as substrate preincubated for 10 mins followed by substrate addition and measured at 12 sec interval for 5 mins by fluorimetric analysis. A digest of the protocol:
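Cruzain (recombinant, 1 nM) in 0.1 M sodium acetate pH 5.5 with 0.01% Triton X-100 and 1 mM β-mercaptoethanol; Z-FR-AMC 2.5 µM, read at 340/440 nm every 12 s for 5 min, with or without 10 min enzyme–compound pre-incubation. […] For mechanism and Ki, 0.3–20.0 µM substrate and five inhibitor levels were used, with Lineweaver-Burk plots.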

For series [15], the target named is T1, Rhodesain. Nature of the series: Inhibition of recombinant Trypanosoma brucei rhodesain expressed in Pichia pastoris using Z-FR-AMC as substrate preincubated for 10 mins followed by substrate addition and measured at 12 sec interval for 5 mins by fluorimetric analysis. A digest of the protocol:
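Rhodesain (1 nM) with Z-FR-AMC (2.5 µM) in 0.1 M sodium acetate pH 5.5, 0.01% Triton X-100, 1 mM β-mercaptoethanol, with or without 10 min enzyme-compound pre-incubation. Fluorescence read at 340/440 nm. IC50 by four-parameter nonlinear regression from at least six concentrations in triplicate, with at least two independent runs. Mean ± SEM reported.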

Calls of active or inactive are those of the source. The rule behind the calls is not given here.

Rhodesain (Trypanosoma brucei rhodesiense), sequence (Q95PM0 1-450): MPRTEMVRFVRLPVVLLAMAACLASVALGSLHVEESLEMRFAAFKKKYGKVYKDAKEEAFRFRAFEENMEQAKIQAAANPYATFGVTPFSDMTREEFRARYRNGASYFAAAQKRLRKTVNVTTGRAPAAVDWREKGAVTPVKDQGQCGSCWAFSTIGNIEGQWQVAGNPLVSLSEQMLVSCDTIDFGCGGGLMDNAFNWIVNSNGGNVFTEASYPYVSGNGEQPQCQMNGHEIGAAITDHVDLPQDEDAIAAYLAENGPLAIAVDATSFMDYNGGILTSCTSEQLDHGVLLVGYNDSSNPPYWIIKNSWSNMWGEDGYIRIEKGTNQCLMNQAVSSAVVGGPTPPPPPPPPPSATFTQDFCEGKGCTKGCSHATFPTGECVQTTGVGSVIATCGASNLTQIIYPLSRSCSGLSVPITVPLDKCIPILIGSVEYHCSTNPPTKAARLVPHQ
Cruzipain (Trypanosoma cruzi), sequence (P25779 123-467 limits assumed): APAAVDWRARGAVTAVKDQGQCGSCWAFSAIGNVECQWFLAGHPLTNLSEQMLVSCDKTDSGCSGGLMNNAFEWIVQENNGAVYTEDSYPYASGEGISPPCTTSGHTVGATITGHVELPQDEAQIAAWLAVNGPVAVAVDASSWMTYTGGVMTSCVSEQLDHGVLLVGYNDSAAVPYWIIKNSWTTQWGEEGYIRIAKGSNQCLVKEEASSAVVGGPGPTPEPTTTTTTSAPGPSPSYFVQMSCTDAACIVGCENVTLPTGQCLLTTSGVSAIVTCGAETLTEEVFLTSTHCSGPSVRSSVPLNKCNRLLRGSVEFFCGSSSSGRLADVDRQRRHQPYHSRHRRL
cathepsin S, sequence (P25774 whole entry): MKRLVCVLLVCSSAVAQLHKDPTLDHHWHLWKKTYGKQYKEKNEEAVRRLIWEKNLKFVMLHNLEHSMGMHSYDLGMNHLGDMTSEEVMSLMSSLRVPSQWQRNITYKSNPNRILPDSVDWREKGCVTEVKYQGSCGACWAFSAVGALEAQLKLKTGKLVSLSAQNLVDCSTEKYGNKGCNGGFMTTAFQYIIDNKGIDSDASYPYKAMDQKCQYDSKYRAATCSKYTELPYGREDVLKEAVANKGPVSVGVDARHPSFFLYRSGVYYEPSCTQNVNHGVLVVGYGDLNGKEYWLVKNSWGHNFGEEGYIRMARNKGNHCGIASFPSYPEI
T1 sequence (Q95PM0 whole entry): as the sequence (Q95PM0 1-450) above
Cruzipain, sequence (P25779 whole entry): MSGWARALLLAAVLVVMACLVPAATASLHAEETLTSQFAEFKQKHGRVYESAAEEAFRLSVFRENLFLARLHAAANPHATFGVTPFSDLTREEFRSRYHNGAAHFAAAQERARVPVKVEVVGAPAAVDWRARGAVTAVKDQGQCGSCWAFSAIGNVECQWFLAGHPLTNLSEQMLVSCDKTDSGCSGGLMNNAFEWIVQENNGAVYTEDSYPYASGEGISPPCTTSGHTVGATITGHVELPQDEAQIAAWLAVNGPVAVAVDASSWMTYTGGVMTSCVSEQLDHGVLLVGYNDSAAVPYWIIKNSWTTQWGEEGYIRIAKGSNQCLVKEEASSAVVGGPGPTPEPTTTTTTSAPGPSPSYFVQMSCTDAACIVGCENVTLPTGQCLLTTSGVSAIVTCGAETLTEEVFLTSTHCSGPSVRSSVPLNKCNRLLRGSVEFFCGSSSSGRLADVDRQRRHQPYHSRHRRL

Consider `Cl.Cl.Clc1cc(Br)ccc1-c1ccc(CNCC2CCNCC2)o1`, for which the IC50 in series [1] was determined as 0.1 µM. For the same molecule, the Activity result was “Dose-dependent effect” in series [2], 60% in series [7], “Non-Toxic” in [9] and 30% in series [10]. The inhibition worked out at 67.1% in [3]; 15% in [4]; 96% in series [5]; 29.1% in [11]; 2% in [12]. For the same molecule, the result in [6] was inactive. In addition, the inhibition at 0.25 h, 100 µM in series [8] is 27.1%.

As for `Cn1c(=O)n(C)c2cc(CNCCNc3ccnc4cc(Cl)ccc34)ccc21`, the Ki in [13] was found to be 10 µM. In addition, the IC50 in [14] worked out at 51 µM; in [15], 38 µM. In addition, the inhibition in series [3] was found to be 74.8%; in series [4] it was 18%; in [5], 67%; in series [11], 64.9%; in series [12] it was 12%. In addition, in series [8], the inhibition at 0.25 h, 100 µM was determined as 4.7%.
